Rows were chosen to be rich in hits. Some 2.2% of all compounds tested hit in one or more screens of this group.
MT stabilize HCS: microtubule stabilizers in HeLa cells. AID 2205. actives 0.83% (n = 200,000). HeLa tubulin immunostaining HCS, 24 h; share of cells brighter than vehicle mean+2SD. % tubulin-high responders, % at 10 µM;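 active = plate Z-score above 3 for both tubulin-high and condensed-nucleus cell shares, with cell loss under 80%, at 10 µM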;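 note: anti alpha tubulin signal scored within the nucleus-defined area of each cell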
Ba/F3 V617F tox: loss of viability in JAK2V617F-driven Ba/F3 cells | Ba/F3 EpoR-JAK2V617F viability, ATP luminescence | AID 1446 | actives 1.1% (n = 220,000) | inhibition, % at 5.6 µM;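 active = inhibition above the campaign mean plus 3 SD over all tested compounds, cut at about 24% in these data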;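 note: cytokine-independent growth of Ba/F3 cells driven by EpoR plus mutant JAK2; 0% = DMSO-treated cells and 100% = JAK inhibitor I control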
IEC-6 tox: kills IEC-6 intestinal cells in KLF5 counter-screen; actives 0.78% (n = 290,000); inhibition, % at 5 µM; AID 1825; IEC-6 cytotoxicity, luminescence viability; in the data active = inhibition above about 22%;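 note: 0% = plate median of test compound wells and 100% = cytotoxic reference compound wells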
APP transl inh: APP translation inhibition | SH-SY5Y APP 5'UTR-luciferase reporter, luminescence | inhibition, % at 2 µM | actives 0.82% (n = 190,000) | AID 1285;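 active = inhibition above a set limit, derived from the sample mean plus 3 SD, cut at about 45% in these data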
BaF3 parental: counter-screen for JAK2V617F inhibitors: parental Ba/F3 viability inhibitors; inhibition, % at 5.6 µM; CellTiter-Glo ATP luminescence; actives 1.1% (n = 220,000);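 active = inhibition above a per-campaign cutoff, the mean inhibition of all tested compounds plus 3 SD, cut at about 27% in these data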;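 note: 0% = DMSO wells and 100% = JAK Inhibitor I control wells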
bCat nuc transl: modulators of beta-catenin nuclear translocation; actives 0.3% (n = 190,000); HeLa beta-catenin nuclear translocation, immunofluorescence imaging; nuclear translocation activity, % at 5 µM; AID 1665;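 active = nuclear translocation activity above 50% at 5 µM, with a well cell count of 50 or more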;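 note: per-cell ratio of nuclear to cytoplasmic median beta-catenin stain intensity; plate controls were DMSO negative control for no effect and GSK-3 inhibitor IX positive control for full effect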
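Signal – beta-catenin immunofluorescence imaging with DAPI · Test system – human HeLa cell line · Dosing – 5 µM primary single dose, 0.1% DMSO, 0.02–20 µM confirmation series · Measure – % activation, nuclear-to-cytoplasmic median beta-catenin signal ratio per cell · Incubation – 24 h compound exposure at 37°C, 5% CO2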
Numbers without * were called inactive; . = not tested or not shown.

SMILES	MT stabilize HCS	Ba/F3 V617F tox	IEC-6 tox	APP transl inh	BaF3 parental	bCat nuc transl
CC1=C(C#N)C(c2ccccc2)C2=C(N1)c1ccccc1C2=O (stereo not given)	23.6*	-2.8	5.9	77.5*	3.0	-4.2
CCOC(=O)c1snc(C(=O)NC2CCCCC2)c1N	4.0	-2.5	-6.9	-81.2	0.2	-2.7
CCOC(=O)c1c(-c2ccccc2Cl)cn2ccccc12	1.8	3.5	3.0	8.9	7.6	-0.6
Cc1nn(-c2ccc(N3CCCCC3)nn2)c(C)c1CCC(=O)Nc1ccc(F)c(F)c1	.	.	-1.0	.	.	.
Cc1cccc(NC(=O)CSCc2cc(=O)n3nc(C4CC4)sc3n2)c1	.	.	-8.5	.	.	.
Cc1ccc2c(c1)Oc1ccc(NC(=O)CCl)cc1C(=O)N2	7.1	85.3*	15.5	52.6*	82.9*	-0.5
O=C(C/C=N\O)Nc1ccc(Oc2ccccc2)cc1	5.2	2.5	-1.0	-8.2	4.3	-2.9
COc1ccccc1NC(=O)CSc1nnc(C2CCCCC2)n1N	.	.	-10.7	.	.	.
COc1ccc(C(=O)N/N=C/c2cc(Br)ccc2O)cc1OC	.	15.6	4.1	.	-0.1	-0.3
C#CCN(CC=C)C(=O)c1ccc(OC2CCN(S(=O)(=O)N(C)C)CC2)cc1	.	.	2.9	.	.	.
OC(COc1ccc(CNCCc2ccc(C(F)(F)F)cc2)cc1)CN1CCCCC1 (stereo not given)	3.9	101.5*	98.6*	14.1	103.4*	13.4
Cc1nc(SCC(=O)NCc2ccco2)c2c3c(sc2n1)CCCC3	7.5	2.2	9.5	-0.8	3.4	-1.4
N#Cc1c(-c2ccccc2)c(-c2ccccc2)nn(CC(=O)NNC(=O)Nc2ccc(Cl)c(Cl)c2)c1=O	21.2*	3.5	-0.9	4.1	4.9	19.7
Cc1ccccc1-c1nc(CS(=O)(=O)CC(=O)NC2CC2)c(C)o1	.	.	-1.9	.	.	.
CCn1cc(CNC(=O)CCSc2nc(-c3ccco3)cc(C(F)(F)F)n2)cn1	42.9*	-0.3	0.8	8.7	4.8	-1.4
COc1c(OC2OC(C(=O)O)C(O)C(O)C2O)cc(O)c2c(=O)cc(-c3ccccc3)oc12 (stereo not given)	3.3	18.6	-1.2	6.0	28.6*	.
COc1ccccc1N=C(C)C1=C(O)CC(c2ccccc2)CC1=O (stereo not given)	7.2	6.7	-6.7	91.6*	9.9	52.0*
CCOc1ccc(CCN2C(=O)c3ccc(C(=O)O)cc3C2=O)cc1OCC	.	.	-0.4	.	.	.
Cc1cnc(CNC(=O)c2ccc3oc(Cc4ccc(Cl)cc4)nc3c2)cn1	.	.	-11.2	.	.	.
O=C(C[n+]1cc(-c2ccc(F)cc2)n2c1CCC2)N1c2ccccc2Sc2ccccc21	3.1	-1.0	1.3	-108.7	6.8	-0.6
O=C(Nc1cccc(Cl)c1)C1COc2ccccc2O1 (stereo not given)	.	.	-1.0	.	.	.
Cc1cc(C)cc(NC(=S)NCCN(C2CCCCC2)C2CCCC2)c1	2.9	7.4	9.7	-25.6	72.2*	0.1
COc1ccccc1N1C(N)=NC(N)=NC1(C)C	4.9	20.4	-0.4	-3.6	16.6	0.0
CCOC(=O)c1cccc(N2C(N)=NC(N)=NC2(C)C)c1	5.6	73.2*	-0.8	5.5	96.1*	-0.1
CC[C@@H](C)[C@H](CNC)NC[C@@H](Cc1cccc2ccccc12)NCCc1cccc(C(F)(F)F)c1	.	.	-5.7	.	.	.
SMILES	MT stabilize HCS	Ba/F3 V617F tox	IEC-6 tox	APP transl inh	BaF3 parental	bCat nuc transl
CCCC/C(C)=N/NC(=O)CN(c1ccc(Br)cc1)S(=O)(=O)c1ccccc1	1.7	-1.8	2.6	4.3	8.3	2.0
N#Cc1cnc(NCc2ccc(Cl)cc2Cl)nc1	.	.	-3.0	.	.	.
C=CCNC(=S)NNC(=O)CC12CC3CC(CC(C3)C1)C2	.	-1.7	4.0	.	-8.4	1.1
CCC1C/C(=C\c2cccnc2)C(=O)/C(=C/c2cccnc2)C1 (stereo not given)	45.5*	5.9	30.2*	94.8*	4.5	-1.1
Nc1cccc2nc3ccccc3cc12	2.6	41.3*	21.7	.	29.0*	.
Cc1c(Cl)ccc2c(C(=O)Nc3cc(C(C)(C)C)on3)cc(-c3ccccn3)nc12	.	.	3.3	.	.	.
O=C(NC(=S)Nc1cccc(Cl)c1Cl)C1CC1	.	.	0.7	.	.	.
C=CCOc1ccccc1CNc1cccc(F)c1	1.8	0.0	-0.9	56.9*	4.0	-2.0
COc1ccc(C(=O)N(Cc2ccccc2)Cc2cc3cc4c(cc3[nH]c2=O)OCCO4)cc1	36.3*	-2.8	1.5	-4.0	4.3	-2.2
CCC(=O)N(CCC(c1ccc(C)cc1)c1ccco1)Cc1ccco1 (stereo not given)	.	0.9	-1.8	.	3.1	-3.2
COc1cccc(CNC(=O)C2CCC(CNS(=O)(=O)c3cccc4cccnc34)CC2)c1 (stereo not given)	.	.	4.6	.	.	.
Cc1cccc2cc3c(N)c(C(=O)N4CCc5ccccc54)sc3nc12	11.7*	-2.2	3.7	-9.2	5.1	11.8
CCOc1ccccc1CN1CCC(N2CCOCC2)CC1	.	.	-1.4	.	.	.
CC(C)(C)c1ccccc1NC(=S)NC1CCCCC1	2.2	-4.0	16.2	-22.9	40.3*	-2.4
O=C(CNC(=O)c1ccccc1F)N/N=C/c1cccnc1	.	.	1.5	.	.	.
O=C(O)c1ccc(Cl)c(S(=O)(=O)NCC2CCCO2)c1 (stereo not given)	1.5	2.4	-1.5	57.2*	3.1	-2.1
CN1CCN(c2ccc(S(=O)(=O)N3CCCCC3)cc2NC(=O)Cc2ccc(Cl)cc2)CC1	3.7	52.1*	3.3	-18.7	38.0*	-2.2
CCCCOc1ccc(CSCCN=C(N)N)cc1	9.3	38.5*	1.8	-40.8	76.2*	2.7
O=C1NC(c2ccc3c(c2)OCO3)Nc2ccccc21 (stereo not given)	21.7*	-1.0	1.5	-12.3	4.6	-1.4
CC1=Nc2cc(C(=O)NCCCN3CCN(C)CC3)ccc2Sc2ccc(C)cc21	.	.	-3.2	.	.	.
Cc1ccc(/C=N/NC(=O)CCn2nc(C)cc2C)c(C)c1	27.2*	0.0	-2.0	4.7	5.3	40.9
CC(C(=O)N1CCc2ccccc21)N1CCc2ccccc2C1 (stereo not given)	2.3	9.3	4.4	-10.6	41.4*	1.8
COc1ccc2nc3oc(C(=O)N4CCN(c5cccc(Cl)c5)CC4)cc3cc2c1	3.5	-1.9	-3.3	0.4	5.3	0.2
CC(C)(C)c1ccc(-n2ncc3c2CCCC3NC(=O)CCCn2cncn2)cc1 (stereo not given)	.	.	-4.2	.	.	.
COc1ccccc1N1CCN(c2ncnc3c2oc2ccccc23)CC1	26.8*	1.8	2.9	-10.9	5.1	74.0*
COc1ccc(Nc2oc(-c3ccc(Cl)cc3)nc2C#N)cc1	39.4*	2.5	3.4	-13.9	1.4	63.3*
COc1ccc(OC)c(NS(=O)(=O)c2ccc(Br)s2)c1	9.6*	3.9	7.2	12.8	8.2	-1.3
COc1ccccc1OCC(=O)N/N=C/c1c(O)ccc2ccccc12	.	.	3.9	.	.	.

Screening results as filed in PubChem BioAssay.
